Results reported in paper PMC3767132 (Organic & biomolecular chemistry, 2012).
Where two headings read alike, the source gives them in different places.

What was measured:
hMetAP1 = hMetAP1 (Homo sapiens, UniProt P53582); experiment: human MetAP1 enzyme assay; type: biochemical; conditions: for IC50: 10 μM Co2+; for b = bottom value in the dose-response curve, hMetAP1: noted only when above 15%
hMetAP2 = hMetAP2 (Homo sapiens, UniProt P50579); experiment: human MetAP2 enzyme assay; type: biochemical
HUVEC [1] = experiment: HUVEC proliferation assay using [3H]-thymidine incorporation; type: cell-based, human
SIRT1 = experiment: Immunoblot of Ac-p53; type: cell-based, human; conditions: for Immunoblot Ac-p53: compound treated HUVEC lysates, 24 h, signal relative to DMSO = 1.0; for effect on the levels of Ac-p53: up to 10 μM, data not shown
Summary of the method: (§1)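 HUVEC were exposed to test compound for 24 h, typically at 5 μM (some up to 10 μM), with DMSO as negative control. Lysates were immunoblotted for Met-14-3-3γ, 14-3-3γ, Ac-p53 and total p53. Band densities were taken as Met-14-3-3γ/14-3-3γ and Ac-p53/p53 per lane, relative to DMSO = 1.0. Ac-p53 was scored −(<2.0), +(2.0–7.0), ++(7.1–11.6), +++(>11.6).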

MetAP = experiment: Immunoblot of Met-14-3-3γ; type: cell-based, human; conditions: for Immunoblot Met-14-3-3γ: compound treated HUVEC lysates, 24 h, signal relative to DMSO = 1.0; for effect on the levels of Met-14-3-3γ: up to 10 μM, HUVEC, data not shown
Summary of the method: as §1

HeLa = HeLa proliferation assay, 3H-T uptake; type: cell-based; conditions: for IC50: Homo sapiens, HeLa, read-out: IC50 3H-T Uptake HeLa
Jurkat-T = experiment: Jurkat T proliferation assay, 3H-T uptake; type: cell-based; conditions: for IC50: Homo sapiens, Jurkat, read-out: IC50 3H-T Uptake Jurkat-T
HUVEC [2] = experiment: HUVEC cell-viability assay using calcein-AM; type: cell-based, human; conditions: for IC50: Homo sapiens, HUVEC, read-out: IC50 Calcein-AM HUVEC
HFF = HFF cell-viability assay using calcein-AM; type: cell-based, human; conditions: for IC50: Homo sapiens, HFF, read-out: IC50 Calcein-AM HFF
sirtuin 1 (SIRT1) = conditions: read-out: IC50 SIRT1; cited from earlier work
[3] = Metal complexation by UV-vis spectra in MetAP assay buffer; type: physicochemical; conditions: 10 μM in MetAP assay buffer
Summary of the method: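 UV–vis absorption spectra recorded for the test compound at 10 μM in MetAP assay buffer, without and with metal ions. Metals were added as MnCl2 or CoCl2 at 10 μM, a buffer and metal level chosen to emulate the enzyme assay. Complexation was read as shifts in λmax and changes in band intensity.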

HUVEC [4] = experiment: Cytotoxicity seen on treatment of HUVEC for immunoblotting; type: cell-based, human; conditions: 0.5 μM for 24 h
HUVEC [5] = experiment: DCF-DA assay of ROS levels in HUVEC; type: cell-based, human; conditions: HUVEC treated with 10 μM, data not shown
[6] = read-out: IC50 hMetAP1, enzyme assay
[7] = read-out: IC50 hMetAP2, enzyme assay, 10 μM Mn2+
[8] = read-out: IC50 HUVEC, proliferation, 3H-T uptake
[9] = Homo sapiens, HUVEC, read-out: IC50 HUVEC
[10] = Homo sapiens, HUVEC, read-out: IC50 HUVEC, proliferation, 3H-T uptake

Chain of hMetAP2 (P50579 whole entry): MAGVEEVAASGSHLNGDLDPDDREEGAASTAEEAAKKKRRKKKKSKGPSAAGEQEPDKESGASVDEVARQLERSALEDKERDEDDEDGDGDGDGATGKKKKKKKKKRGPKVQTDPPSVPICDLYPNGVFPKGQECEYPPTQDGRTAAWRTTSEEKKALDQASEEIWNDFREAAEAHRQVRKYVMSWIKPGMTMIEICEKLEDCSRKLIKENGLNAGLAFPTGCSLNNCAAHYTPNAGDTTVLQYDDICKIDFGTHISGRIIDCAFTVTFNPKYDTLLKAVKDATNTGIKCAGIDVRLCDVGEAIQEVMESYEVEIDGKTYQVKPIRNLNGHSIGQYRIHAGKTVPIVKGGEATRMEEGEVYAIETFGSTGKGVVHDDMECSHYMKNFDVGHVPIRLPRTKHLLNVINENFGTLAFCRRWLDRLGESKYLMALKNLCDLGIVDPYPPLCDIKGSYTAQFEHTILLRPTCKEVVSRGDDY

Nc1cc(Cl)c2cccnc2c1O [Entry 45]
IC50 (hMetAP1; [6]): > 40000 nM | IC50 (hMetAP2; [7]): > 15000 nM | IC50 (HUVEC [1]; [8]): 273 ± 70 nM | Immunoblot Ac-p53 (SIRT1): − (−, <2.0) | effect on the levels of Ac-p53 (SIRT1; HUVEC): no effect | Immunoblot Met-14-3-3γ (MetAP): − (−, >1.5) | effect on the levels of Met-14-3-3γ (MetAP): no effect

Cc1ccc(S(=O)(=O)Nc2ccc([N+](=O)[O-])c3cccnc23)cc1 [Entry 55, 4-methyl-N-(5-nitroquinolin-8-yl)benzene-sulfonamide]
IC50 (hMetAP1; IC50 hMetAP1, enzyme assay): 21000 nM | b = bottom value in the dose-response curve, hMetAP1 (hMetAP1): 19% | IC50 (hMetAP2): > 15000 nM | IC50 (HUVEC [1]; [9]): 305 ± 70 nM | IC50 (HeLa): 1030 ± 200 nM | IC50 (Jurkat-T): 820 ± 150 nM | IC50 (HUVEC [2]): 1460 ± 210 nM | b = bottom value of the curve, Calcein-AM HFF (HFF): 21% | IC50 (HFF): 783 ± 110 nM | Immunoblot Ac-p53 (SIRT1): − (−, <2.0) | effect on the levels of Ac-p53 (SIRT1; HUVEC): no effect | Immunoblot Met-14-3-3γ (MetAP): − (−, >1.5) | effect on the levels of Met-14-3-3γ (MetAP): no effect

O=[N+]([O-])c1ccc(O)c2ncccc12 [Entry 5, Nitroxoline, reference compound]
inhibition at 10 µM (hMetAP2; read-out: inhibition of MetAP2 activity in HTS): > 90% | IC50 (HUVEC [1]; [10]): 1900 ± 300 nM | IC50 (HeLa): 3970 ± 900 nM | IC50 (Jurkat-T): 1580 ± 300 nM | IC50 (HUVEC [2]): 5130 ± 1200 nM | b = bottom value of the curve, Calcein-AM HFF (HFF): 21% | IC50 (HFF): 3690 ± 1000 nM | Immunoblot Ac-p53 (SIRT1): ++ (++, 7.1–11.6) | Immunoblot Met-14-3-3γ (MetAP): + (+, ≥1.5) | IC50 (sirtuin 1 (SIRT1)): 20200 nM

CN(C)S(=O)(=O)Oc1ccc([N+](=O)[O-])c2cccnc12 [Entry 48, 5-nitroquinolin-8-yl dimethylsulfamate]
IC50 (hMetAP1; [6]): > 15000 nM | IC50 (hMetAP2; [7]): 57 ± 15 nM | IC50 (HUVEC [1]; [9]): 770 ± 100 nM | IC50 (HeLa): 2410 ± 800 nM | IC50 (Jurkat-T): 1730 ± 200 nM | IC50 (HUVEC [2]): 4210 ± 1400 nM | b = bottom value of the curve, Calcein-AM HFF (HFF): 23% | IC50 (HFF): 2260 ± 300 nM | concentration of maximal sirtuin inhibition (biphasic mode) (SIRT1; HUVEC immunoblot, Ac-p53): around 2 μM | Immunoblot Ac-p53 (SIRT1): +++ (+++, >11.6) | Immunoblot Met-14-3-3γ (MetAP): + (+, ≥1.5) | complexation with Mn2+ and Co2+ ions (UV-vis) [3]: does form chelates

O=C(Nc1ccc(O)c2ncccc12)c1ccccc1 [Entry 40]
IC50 (hMetAP1; [6]): 6450 nM | IC50 (hMetAP2; [7]): > 40000 nM | IC50 (HUVEC [1]; [8]): 789 ± 110 nM | Immunoblot Ac-p53 (SIRT1): +++ (+++, >11.6) | Immunoblot Met-14-3-3γ (MetAP): + (+, ≥1.5) | complexation with Mn2+ and Co2+ ions (UV-vis) [3]: signs of complex formation

Nc1ccc(O)c2ncccc12 [Entry 34, 5-aminoquinolin-8-ol]
IC50 (hMetAP1; IC50 hMetAP1, enzyme assay): 8920 ± 1200 nM | IC50 (hMetAP2): 11900 nM | b = bottom value in the dose-response curve, hMetAP2 (hMetAP2; noted only when above 15%): 26% | IC50 (HUVEC [1]; [9]): 218 ± 40 nM | more potent against HUVEC than HeLa (HeLa; 3H-T uptake): about 8 times | IC50 (HeLa): 2360 ± 500 nM | more potent against HUVEC than Jurkat T (Jurkat-T; 3H-T uptake): about 8 times | IC50 (Jurkat-T): 1280 ± 300 nM | b = bottom value of the curve, Calcein-AM HUVEC (HUVEC [2]): 19% | IC50 (HUVEC [2]): 1840 nM | b = bottom value of the curve, Calcein-AM HFF (HFF): 38% | IC50 (HFF): 37300 ± 2100 nM | selectivity for HUVEC inhibition than HFF (HFF; calcein-AM): ~30 times | Immunoblot Ac-p53 (SIRT1): − (−, <2.0) | effect on the levels of Ac-p53 (SIRT1; HUVEC): no effect | Immunoblot Met-14-3-3γ (MetAP): − (−, >1.5) | effect on the levels of Met-14-3-3γ (MetAP): no effect

Oc1c(C(c2ccccc2)N2CCOCC2)cc(Cl)c2cccnc12 (centres unmarked) [Entry 18, 5-Chloro-7-(morpholino(phenyl)methyl)quinolin-8-ol]
IC50 (hMetAP1; IC50 hMetAP1, enzyme assay): 14000 nM | IC50 (HUVEC [1]; [9]): 1920 ± 600 nM | IC50 (HUVEC [2]): 3550 ± 900 nM | b = bottom value of the curve, Calcein-AM HFF (HFF): 18% | IC50 (HFF): 3660 ± 700 nM

Cc1ccc(S(=O)(=O)Nc2cccc3cccnc23)cc1 [Entry 32, 8-quinolinyl p-toluenesulfonamide]
IC50 (hMetAP1; IC50 hMetAP1, enzyme assay): 6970 ± 250 nM | b = bottom value in the dose-response curve, hMetAP1 (hMetAP1): 21% | IC50 (hMetAP2): > 15000 nM | IC50 (HUVEC [1]; [9]): 308 ± 40 nM | IC50 (HeLa): 1120 ± 200 nM | IC50 (Jurkat-T): 790 ± 80 nM | IC50 (HUVEC [2]): 1470 ± 200 nM | b = bottom value of the curve, Calcein-AM HFF (HFF): 21% | IC50 (HFF): 909 ± 120 nM | Immunoblot Ac-p53 (SIRT1): − (−, <2.0) | effect on the levels of Ac-p53 (SIRT1; HUVEC): no effect | Immunoblot Met-14-3-3γ (MetAP): − (−, >1.5) | effect on the levels of Met-14-3-3γ (MetAP): no effect

O=C(Nc1cc(Cl)cc(Cl)c1)Oc1ccc(Cl)c2cccnc12 [Entry 24, 5-Chloroquinolin-8-yl 3,5-dichlorophenylcarbamate]
IC50 (hMetAP1; IC50 hMetAP1, enzyme assay): > 15000 nM | IC50 (hMetAP2): 24 ± 7 nM | IC50 (HUVEC [1]; [10]): 324 ± 60 nM | IC50 (HUVEC [2]): 746 ± 190 nM | b = bottom value of the curve, Calcein-AM HFF (HFF): 17% | IC50 (HFF): 2690 ± 500 nM | cytotoxicity in HUVEC (HUVEC [4]): not enough cells were left | complexation with Mn2+ and Co2+ ions (UV-vis) [3]: lack of complexation

O=Nc1ccc(O)c2ncccc12 [Entry 33, 5-nitrosoquinolin-8-ol]
IC50 (hMetAP1; IC50 hMetAP1, enzyme assay): > 15000 nM | IC50 (hMetAP2): > 50000 nM | IC50 (HUVEC [1]; [9]): 364 ± 200 nM | IC50 (HeLa): 640 ± 200 nM | IC50 (Jurkat-T): 360 ± 70 nM | IC50 (HUVEC [2]): 3720 ± 800 nM | b = bottom value of the curve, Calcein-AM HFF (HFF): 17% | IC50 (HFF): 9080 ± 1200 nM | Immunoblot Ac-p53 (SIRT1): + (+, 2.0–7.0) | Immunoblot Met-14-3-3γ (MetAP): − (−, >1.5) | ROS levels (DCF-DA) (HUVEC [5]): failed to observe any significant increase | affinity for Mn2+ (UV-vis) [3]: very little affinity

COc1ccc(N2CCN(Cc3cc(Cl)c4cccnc4c3O)CC2)cc1 [Entry 17, 5-Chloro-7-((4-(4-methoxyphenyl)piperazin-1-yl)methyl)-quinolin-8-ol]
IC50 (hMetAP1; IC50 hMetAP1, enzyme assay): > 15000 nM | IC50 (hMetAP2): > 15000 nM | IC50 (HUVEC [1]; [9]): 1460 ± 330 nM | level of Ac-p53 compared to DMSO treated cells (SIRT1; 10 μM, HUVEC): did increase | Immunoblot Ac-p53 (SIRT1): + (+, 2.0–7.0) | Immunoblot Met-14-3-3γ (MetAP): − (−, >1.5)

CC(C)(C)C(=O)Oc1ccc([N+](=O)[O-])c2cccnc12 [Entry 46, 5-nitroquinolin-8-yl pivalate]
IC50 (hMetAP1; IC50 hMetAP1, enzyme assay): > 15000 nM | IC50 (hMetAP2): 434 ± 100 nM | Immunoblot Ac-p53 (SIRT1): ++ (++, 7.1–11.6) | Immunoblot Met-14-3-3γ (MetAP): + (+, ≥1.5)

Cc1ccc(S(=O)(=O)Nc2ccc(N=O)c3cccnc23)cc1 [Entry 54, 4-methyl-N-(5-nitrosoquinolin-8-yl)benzene-sulfonamide]
IC50 (hMetAP1; IC50 hMetAP1, enzyme assay): 10500 ± 900 nM | b = bottom value in the dose-response curve, hMetAP1 (hMetAP1): 18% | IC50 (hMetAP2): > 15000 nM | IC50 (HUVEC [1]; [9]): 204 ± 20 nM | IC50 (HeLa): 590 ± 100 nM | IC50 (Jurkat-T): 450 ± 50 nM | IC50 (HUVEC [2]): 1320 ± 200 nM | b = bottom value of the curve, Calcein-AM HFF (HFF): 22% | IC50 (HFF): 782 ± 130 nM | Immunoblot Ac-p53 (SIRT1): − (−, <2.0) | Immunoblot Met-14-3-3γ (MetAP): + (+, ≥1.5) | complexation with Mn2+ and Co2+ ions (UV-vis) [3]: formation of chelates
